Screens deposited in PubChem by several laboratories.
Compounds with a hit are over-represented: about 2.1% of the library has one in this group of screens.
TNAP act mid DEA = activates human TNAP at intermediate phosphate acceptor concentration | purified TNAP, CDP-star luminescence, 100 mM DEA, 30 min; active compounds read high; scale: 0 levamisole-inhibited, 1 vehicle-only enzyme | activation factor at 20 µM | 64,000 tested, under 10 active | AID 813;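 active = activation factor of at least 2 at 20 µM, relative to controls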
MT1-MMP txn act = activates MT1-MMP transcription | actives 0.16% (n = 86,000) | HT1080 MT1-MMP promoter luciferase reporter, luminescence, overnight; active compounds read high | activation factor at 10 µM | AID 750;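 active = activation factor of at least 2 for MT1-MMP transcription at 10 µM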
Mac1 fbg enh = enhancers of human CD11b/CD18 binding to fibrinogen | actives 0.07% (n = 93,000) | P05107+P11215 | AID 1499 | K562 CD11b/CD18 adhesion to fibrinogen, ATPlite luminescence | activation, % at 10 µM;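 active = 10 µM primary screen giving 50% or more activity, confirmed by 40% or more on retest at that dose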
Target sequence (P05107 whole entry, looked up, other chains not shown): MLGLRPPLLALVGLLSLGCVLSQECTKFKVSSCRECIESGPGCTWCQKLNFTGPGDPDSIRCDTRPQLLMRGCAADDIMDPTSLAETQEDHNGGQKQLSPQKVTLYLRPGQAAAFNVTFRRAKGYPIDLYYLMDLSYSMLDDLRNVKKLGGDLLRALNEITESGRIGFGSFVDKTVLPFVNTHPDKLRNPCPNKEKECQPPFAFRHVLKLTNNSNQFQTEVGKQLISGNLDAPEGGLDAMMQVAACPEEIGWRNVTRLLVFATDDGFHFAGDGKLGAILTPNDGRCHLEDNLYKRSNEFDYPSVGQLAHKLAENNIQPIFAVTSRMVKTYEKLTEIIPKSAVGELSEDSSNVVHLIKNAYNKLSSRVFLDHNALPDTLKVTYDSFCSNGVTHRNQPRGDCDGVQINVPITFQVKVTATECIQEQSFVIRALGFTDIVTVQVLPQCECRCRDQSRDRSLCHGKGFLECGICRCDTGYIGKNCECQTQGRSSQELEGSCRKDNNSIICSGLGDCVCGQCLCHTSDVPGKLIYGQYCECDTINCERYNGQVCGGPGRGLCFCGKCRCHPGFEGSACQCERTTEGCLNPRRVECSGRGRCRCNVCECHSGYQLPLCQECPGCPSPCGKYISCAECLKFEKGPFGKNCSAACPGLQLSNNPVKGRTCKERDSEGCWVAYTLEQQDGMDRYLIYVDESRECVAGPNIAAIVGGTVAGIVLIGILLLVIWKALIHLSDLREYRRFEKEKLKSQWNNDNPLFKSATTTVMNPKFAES
RORA act = activators of human nuclear receptor RORA; P35398; CHO-K1 Gal4-RORA LBD luciferase reporter, luminescence; percent increase over mock-subtracted basal signal; activation, % at 10 µM; actives 1.5% (n = 65,000); AID 560;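 active = activation above the mean of all tested compounds plus 3 SD, cut at about 49% in these data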;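 also: 0% = DMSO-treated RORA cells and 100% = added signal equal to DMSO minus mock-transfected cells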
CD11b adhes inh = inhibitors of human CD11b/CD18 binding to fibrinogen. inhibition, % at 10 µM. P05107+P11215. actives 0.54% (n = 93,000). K562 CD11b/CD18 adhesion to fibrinogen, ATPlite luminescence; Mn2+ added to activate the integrin;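 active = primary inhibition of 50% or more at 10 µM, then 40% or more on retest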
SF1 activator = SF-1 (human) activation. activation, % at 10 µM. actives 1.9% (n = 65,000). Q13285. CHO-K1 Gal4-SF-1 LBD luciferase reporter; % increase over DMSO SF-1-specific signal. AID 522;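 active = activation above the mean activation of all tested compounds plus 3 SD, cut at about 50% in these data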
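Material: CHO-K1 cells with Gal4–hSF-1 LBD chimera plus Gal4-driven luciferase / Input: 4,000 CHO-K1 cells per well / Incubation: compound exposure 20 h at 37 °C / Signal: luminescence read 15 min after SteadyLite luciferase reagent, after room-temperature equilibration / Read-out: percent activation versus DMSO / Benchmarks: DMSO negative control and −SF1 background wells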
* marks the source's active call; other numbers are inactive results; · = not tested or not shown; ! = a repeat was not active.

SMILES	TNAP act mid DEA	MT1-MMP txn act	Mac1 fbg enh	RORA act	CD11b adhes inh	SF1 activator
CC(C)Oc1ccc2c(=O)c(-c3ccccc3)coc2c1	0.8	1.5	·	-10.4	·	31.3
O=C(CSCc1ccccc1)N1CCN(c2ccc(F)cc2)CC1	0.9	·	1.6	·	17.9	·
COc1cc(OC)cc(C(=O)Nc2ccc(-n3cnnn3)c(C)c2)c1	1	1.6	-1.1	50.1*	-5.8	54.1*
COc1ccc(CC(=O)Nc2ccc(-c3noc(-c4cccc(OC)c4)n3)cc2)cc1	0.9	0.9	·	15.2	·	-24.4
CC(C)c1ccc(C(=O)CSc2ncn[nH]2)cc1	1	1.4	-3.6	53.4*	-6.9	53.0*
Clc1ccccc1OCc1nc(-c2ccncc2)no1	0.9	1.5	3.8	54.5*	-6.2	91.5*
Cn1c(=O)c(C(=O)Nc2cnccn2)c(O)c2ccccc21	0.9	1.6	6.7	52.5*	10.3	28.8
COc1ccc2oc(=O)c(-c3nc(C)cs3)cc2c1	1	1.3	41.3	12.1	10.3	54.1*
CCOc1ccc(S(=O)(=O)NN)cc1	·	·	0.7	·	4.6	·
CC(C)c1cc(C(=O)Nc2cccnc2)no1	0.9	1.4	-2.5	61.3*	10.4	30.1
CCn1c(C(=O)N2CCc3ccccc3C2)cc2oc3ccccc3c21	·	1	-7.6	·	31.9	·
O=C1c2oc3ccccc3c(=O)c2C(c2cccc(Br)c2)N1Cc1ccco1 (centres undefined)	1.1	0.9	60.4*	-24.9	-2.8	-12.9
COc1cc(-c2nc(-c3ccc(C)nc3OC)no2)cc(OC)c1OC	0.9	1.2	8.2	-11.1	-6.1	-14.9
COc1ccc(OC)c(S(=O)(=O)N2CCC(C(=O)NCCc3ccccc3)CC2)c1	·	1.2	·	·	·	·
c1ccc2oc(SCc3cn4ccsc4n3)nc2c1	0.9	1.7	-0.4	29.9	9.2	46.4
Cc1ccc(NC(=O)c2c(C)nn(-c3ccccc3)c2Cl)cc1	·	·	5.4	·	0.8	·
CCCCC(=O)c1ccc(O)cc1O	·	1.3	·	·	·	·
COc1ccc(OC)c(N=CC2=C(O)CC(C)(C)CC2=O)c1	0.9	1	1.1	10.2	2.4	13.8
Cc1ccc(-c2nc(-c3cccnc3)no2)cc1	0.9	0.5	-2.4	11.2	19.9	55.5*
O=C(NC(=S)Nc1ccc(Oc2ccccc2)cc1)c1ccc(Cl)cc1	·	·	-9.1	·	78.0*	·
Cc1nn(-c2nc3ccccc3s2)c(N)c1Sc1ccc(F)cc1	1.1	1.9	7.3	25.9	-8.1	63.0*
CCn1c(SCC(=O)Nc2ccc(C(C)=O)cc2)nc2ccccc21	0.9	1.4	-0.7	61.8*	-1.9	64.8*
Cn1cccc1-c1nc2ccc(NC(=O)c3cccs3)cc2[nH]1	0.9	1.6	4.8	25.9	6.7	-1.7
N#Cc1c(N2CCCC2)nc(N)c2c(N)nc(N3CCCC3)cc12	0.9	1.2	·	28.0	·	49.5*
Cc1nc2cc(Cl)c(Cl)cc2nc1C	1	1.4	8.9	88.8*	2.8	63.7*
SMILES	TNAP act mid DEA	MT1-MMP txn act	Mac1 fbg enh	RORA act	CD11b adhes inh	SF1 activator
CCc1ccc(NC(=O)c2onc(C)c2Cl)cc1	·	·	-1.1	·	-4.6	·
CCCC[C@@H]1C[C@H]1C(NC(=O)c1ccccc1)c1ccc(C(F)(F)F)cc1 (some centres undefined)	·	1.2	·	·	·	·
Cc1ccc(-c2nnc(SCC(=O)Nc3ccc4c(c3)oc3ccccc34)n2C)c(Cl)c1	·	1.2	-8.1	·	59.9*	·
COC(=O)c1c(-c2cccnc2)csc1NC(=O)c1cc(C)on1	0.9	1.6	·	56.8*	·	79.7*
COCCNC(=O)[C@@]1(Cc2ccccc2)C=C[C@@H](C)N1C(=O)OC	·	1	·	·	·	·
COc1ccc(CC(=O)Nc2ccc3c(c2)CCC3)cc1OC	·	·	-6.5	·	65.2*	·
CCCC[C@@H]1C[C@H]1C(NC(=O)c1cccnc1)c1ccc(Cl)cc1 (some centres undefined)	·	1.2	·	·	·	·
COC(=O)c1ccc(C(NC(=O)OCc2ccccc2)/C(C)=C/[C@@H](C)C(=O)NCc2nn(-c3ccccc3)nc2C)cc1 (some centres undefined)	·	1.1	·	·	·	·
CCN1CCN(Cc2ccc(OCc3ccccc3)cc2)CC1	0.9	1	6.7	46.6	-43.6	56.7*
COCCNC(=O)C1(C)C=CCN1C(C)=O (centres undefined)	·	1.1	·	·	·	·
CCOC(=O)C1=C(C)N(CCCC(=O)O)C(=O)NC1c1ccccc1OC(=O)c1cccs1 (centres undefined)	·	1.1	·	·	·	·
CCC1=C2CC[C@H]3C(=O)NC(=O)[C@H]3[C@H]2[C@@]2(C)C(=NCC3CC3)OC(=O)N2C1=O	·	1.1	·	·	·	·
COc1cccc(-c2nc(-c3ccc(NC(=O)c4cccnc4)cc3)no2)c1	0.9	1.3	9.0	51.3*	-12.5	54.6*
O=C(Nc1ccc2nc(-c3ccccc3)[nH]c2c1)c1ccco1	·	1.6	-3.7	·	-11.0	·
COc1ccc(N=CC2=C(O)CCCC2=O)cc1	1	1.7	-2.2	14.9	4.0	52.2*
CCC1=C2CC[C@H]3C(=O)N(CC(=O)OC)C(=O)[C@H]3[C@H]2[C@@]2(C)C(=O)N(Cc3ccccc3)C(=O)N2C1=O	·	1.2	·	·	·	·
Cc1cc(C2=NNC(=NC3CC3)SC2)c(C)n1Cc1ccco1	·	·	18.9	·	75.1*	·
Cc1nn(Cc2ccc([N+](=O)[O-])cc2)c(=O)n1-c1c(F)cccc1F	·	·	-2.3	·	-3.6	·
Cc1cccc(-c2nnc(-c3ccccc3)o2)c1	0.9	1.5	-2.8	45.5	3.1	59.5*
COCCOC(=O)c1[nH]c2c(c1C)C(=O)C(C(=O)OC)C(C)C2 (centres undefined)	1	1.4	-1.0	55.9*	6.4	47.1
Cc1nn(-c2ccccc2)c(C)c1C(=O)OCC(=O)N1c2ccccc2NC(=O)C1(C)C	·	1.1	-1.9	·	-16.2	·
CN(C)CCCNC(=O)/C(=N\O)c1ccccc1	·	1.1	-2.5	·	-1.3	·
CCn1c(=O)c(C(=O)Nc2nc3ccccc3[nH]2)c(O)c2ccccc21	0.9	·	-8.2	-18.5	96.4*	-36.8
O=C(Nc1nc2ccccc2s1)c1ccc(Cl)s1	0.9	1	15.4	33.9	17.9	98.4*
Cc1ccc(C(=O)Nc2nc3ccccc3n2CCN2CCCC2)cc1	1	1.8	-2.4	61.8*	13.1	38.5
CN(C)S(=O)(=O)c1ccc(N2CCCC2)c(C(=O)NC(c2ccccc2)c2ccccc2)c1	·	·	-3.5	·	18.2	·
Cc1cccc(-c2noc(CCCOc3ccc(Cl)cc3Cl)n2)c1	·	1	-8.9	·	98.7*	·
Cc1cc(NC(=O)c2oc3ccccc3c2C)ccc1-n1cnnn1	0.9	1.6	2.2	86.0*	-8.0	8.6
CCN1/C(=C/c2ccc3ccccc3[n+]2CC)C=Cc2ccccc21	·	0.4	-6.4	·	94.1*	·
